Numbering of substitutions follows the chain as printed.

These results are taken from paper PMC10692362 (Acta Pharmaceutica Sinica. B, 2023).

The target in series [1] is human ERβ LBD (Homo sapiens, UniProt Q92731). In words: Competitive fluorescence polarization binding assay, ERβ.
In series [2] the test system is T-47D cells. Description: Cell viability assay. Type of series: cell-based, human. As to conditions: Homo sapiens, T47D, 72 h, read-out: T-47D IC50.
Series [3] deals with T-47D^Y537S cells. In words: Cell viability assay. As to conditions: Homo sapiens, 72 h, read-out: T-47D^Y537S IC50. Type of series: cell-based, human.
The target in series [4] is T1, ERα D538G (Homo sapiens, UniProt P03372, D538G).
T1 sequence (P03372 1-595 D538G): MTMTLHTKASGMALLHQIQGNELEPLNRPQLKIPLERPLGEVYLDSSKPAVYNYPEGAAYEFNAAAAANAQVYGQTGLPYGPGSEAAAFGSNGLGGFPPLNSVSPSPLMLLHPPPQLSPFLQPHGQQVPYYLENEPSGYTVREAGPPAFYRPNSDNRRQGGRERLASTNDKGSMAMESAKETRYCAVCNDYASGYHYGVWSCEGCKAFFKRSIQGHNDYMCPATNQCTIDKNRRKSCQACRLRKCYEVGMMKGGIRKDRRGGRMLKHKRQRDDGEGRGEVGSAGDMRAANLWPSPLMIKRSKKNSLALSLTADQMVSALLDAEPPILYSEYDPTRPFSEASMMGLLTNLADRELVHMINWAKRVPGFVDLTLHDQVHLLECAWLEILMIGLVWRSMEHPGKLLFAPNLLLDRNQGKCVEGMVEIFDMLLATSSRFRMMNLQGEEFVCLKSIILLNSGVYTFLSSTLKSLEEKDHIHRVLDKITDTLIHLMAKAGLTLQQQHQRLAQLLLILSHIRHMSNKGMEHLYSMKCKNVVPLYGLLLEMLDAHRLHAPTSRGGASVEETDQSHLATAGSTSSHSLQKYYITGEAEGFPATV
Description: Immunoblot analysis of ERα degradation in T-47D^D538G cells. Format: cell-based. The settings on record: 5 μmol/L over 12 h.

Series [5] concerns ERα. Description: Immunoblot analysis of ERα degradation across ERα^WT and ERα^MUT BC cell lines. Type of series: cell-based, human. The settings on record: 5 μmol/L 29c with 10 μmol/L MG-132.
The target in series [6] is ERβ (Homo sapiens, UniProt Q92731). Format: cell-based. As to conditions: 5 μmol/L, HEK-293T cells. Put shortly:
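Transfected HEK-293T cells treated with test compound; ERβ protein assessed by immunoblot. Lysates prepared with RIPA buffer, resolved by SDS-PAGE and transferred to PVDF. Membranes blocked in 5% skim milk and developed by ECL, with β-actin as loading control.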

In series [7] the target is T2, ERα C530S mutant (Homo sapiens, UniProt P03372, C530S).
T2 sequence (P03372 1-595 C530S): T1 sequence (P03372 1-595 D538G) with C530S, G538D
Description: Immunoblot analysis of ERα C530S mutant protein in HEK-293T cells. The settings on record: HEK-293T^C530S cells, compared with wild type. Format: cell-based. Put shortly:
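HEK-293T cells transfected with a plasmid carrying the single C530→S530 ERα point mutation, then treated with test compound. Cells lysed in RIPA buffer; proteins separated by SDS-PAGE and transferred to PVDF. Membranes blocked with 5% skim milk, probed overnight with rabbit anti-ERα and mouse anti-β-actin (loading control), then goat anti-rabbit secondary for 1 h. Developed by ECL.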

Series [8] addresses T3, ERα Y537S and C381S–C417S–Y537S proteins (Homo sapiens, UniProt P03372, Y537S).
T3 sequence (P03372 305-554 Y537S): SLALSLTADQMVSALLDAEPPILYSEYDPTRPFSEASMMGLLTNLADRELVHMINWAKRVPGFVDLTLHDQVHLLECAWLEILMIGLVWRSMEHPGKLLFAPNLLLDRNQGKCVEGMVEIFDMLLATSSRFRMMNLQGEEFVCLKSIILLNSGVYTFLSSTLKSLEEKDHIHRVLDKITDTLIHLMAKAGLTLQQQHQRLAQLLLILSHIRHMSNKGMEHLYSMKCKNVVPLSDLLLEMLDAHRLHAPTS
Description: Intact mass spectrometry to assess covalency. As to conditions: 20 μmol/L compound : 1 μmol/L protein, 4 °C overnight. Format: binding.

Series [9] deals with MCF-7 tumor xenograft. In words: MCF-7 tumor xenograft model in BALB/c nude mice. Format: in vivo. In outline: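 Female BALB/c nude mice (15–18 g, 5 weeks old) received 1 × 10⁷ MCF-7 cells in 100 μL PBS into the right axillary mammary fat pad. Tumour volume (W² × L × 0.5) and body weight were measured every 2 days. Mice were sacrificed on Day 33. Tumours were assessed by IHC (Ki-67, ERα) and ERα Western blot.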

Chain of human ERβ LBD (Q92731 264-498 limits assumed): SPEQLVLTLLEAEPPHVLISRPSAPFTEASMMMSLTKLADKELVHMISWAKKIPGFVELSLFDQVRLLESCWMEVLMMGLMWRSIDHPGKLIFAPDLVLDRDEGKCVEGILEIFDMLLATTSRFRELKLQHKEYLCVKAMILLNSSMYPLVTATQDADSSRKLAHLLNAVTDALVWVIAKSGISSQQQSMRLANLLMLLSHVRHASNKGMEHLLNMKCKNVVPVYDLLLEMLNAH
Chain of ERβ (Q92731 whole entry): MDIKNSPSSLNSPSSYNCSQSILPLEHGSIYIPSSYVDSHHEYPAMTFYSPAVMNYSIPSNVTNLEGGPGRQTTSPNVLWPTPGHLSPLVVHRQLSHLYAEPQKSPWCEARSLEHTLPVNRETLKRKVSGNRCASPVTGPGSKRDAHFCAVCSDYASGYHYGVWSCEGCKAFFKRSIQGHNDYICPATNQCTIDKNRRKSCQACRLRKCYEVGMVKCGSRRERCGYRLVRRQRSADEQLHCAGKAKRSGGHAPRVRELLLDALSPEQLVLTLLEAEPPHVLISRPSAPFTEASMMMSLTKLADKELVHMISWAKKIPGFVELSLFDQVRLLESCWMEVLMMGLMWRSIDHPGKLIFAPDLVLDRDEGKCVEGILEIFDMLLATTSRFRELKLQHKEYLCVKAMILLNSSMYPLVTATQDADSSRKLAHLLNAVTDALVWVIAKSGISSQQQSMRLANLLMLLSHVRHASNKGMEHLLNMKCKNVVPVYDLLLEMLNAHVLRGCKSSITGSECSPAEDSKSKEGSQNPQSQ

`CC(C)=CC(=O)Nc1ccc(C2=C(c3ccc(O)cc3)C3OC2CC3S(=O)(=O)N(CC(F)(F)F)c2ccc(O)cc2)cc1` (stereo not shown) [Compound 29c, N-(4-(3-(4-Hydroxyphenyl)-5-(N-(4-hydroxyphenyl)-N-(2,2,2-trifluoroethyl)sulfamoyl)-7-oxabicyclo[2.2.1]hept-2-en-2-yl)phenyl)-3-methylbut-2-enamide] had a Ki in [1] of 0.0109 µM. The “RBA ERβ” value in [1] (IC50 estradiol/IC50 compound × 100, estradiol = 100%) is 0.61 ± 0.11%. Also, the figures for the IC50 in [2] and in series [3] were 0.87 ± 0.15 µM and 0.88 ± 0.15 µM, respectively. The “ERα degradation time course, T-47D^D538G” value in series [4] was “completely degraded”. Besides, in series [5], the “ERα degradation with proteasome inhibitor” value is “lost its ability to degrade ERα”. Also, in series [6], the “ERβ degradation (immunoblot)” value is “no degradation capacity for ERβ”. The “ERα C530S degradation ability” value in [7] was “decreased”. Besides, the “Covalent adduct with ERα (intact MS)” value in series [8] is “specifically and covalently bound to residue C530”. Besides, the “ERα level in xenograft tumors (IHC, Western blot)” value in series [9] (4 mg/kg ip) was “significantly degrade ERα”. Also, in [9] (4 mg/kg ip every other day, Day 32), the “TGI (tumor growth inhibition)” value was 92%. In addition, the “Tumor weight, 29c compared with Ful” value in series [9] (both at 2 mg/kg) is “no statistically significant difference in tumor weight”. For the same molecule, the “H&E analysis of main visceral organs” value in series [9] (heart, liver, spleen, kidney, ip administration) was “did not show significant changes in the main visceral organs”. Further, the “Body weight of mice” value in [9] (ip 2 or 4 mg/kg every other day) was “did not apparently reduce mice body weight”. Further, the “Tumor cell proliferation (Ki-67 IHC)” value in [9] (ip administration) was “significantly reduced tumor cell proliferation”. Also, the “Tumor growth inhibition activity” value in series [9] (ip dose of 2 or 4 mg/kg) is reported as “significant tumor growth inhibition”.
